In ChEMBL document CHEMBL1152173, “Synthesis and in vitro evaluation of the antifungal activities of dihydropyrimidinones” (2008):
≈ marks a conversion by molar mass, not a printed value. Calls of active or inactive are those of the source. The rule behind the calls is not given here.

Columns and labels:
Trichoderma hamatum [1] = test: Antifungal activity against Trichoderma hamatum assessed as radial growth at 7% after 24 hrs by poison food technique of Flack; format: functional, organism-based
In short: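 Poisoned-food method: acetone stock mixed into molten sterilized potato dextrose agar to final 0.5, 1, 3, 5 or 7%, poured into 90 mm plates. Plates were inoculated with a 9 mm mycelial disc from a 4-day-old pure culture and incubated at 25 ± 1 °C. Colony diameter (mm) was read every 24 h; mean of three replicates.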

Trichoderma hamatum [2] = test: Antifungal activity against Trichoderma hamatum assessed as radial growth at 0.5% after 24 hrs by poison food technique of Flack relative to control; format: functional
Aspergillus niger [3] = test: Antifungal activity against Aspergillus niger assessed as radial growth at 5% after 72 hrs by poison food technique of Flack relative to control; format: functional
Aspergillus niger [4] = test: Antifungal activity against Aspergillus niger assessed as radial growth at 0.5% after 48 hrs by poison food technique of Flack relative to control; format: functional
Trichoderma koningii [5] = test: Antifungal activity against Trichoderma koningii assessed as radial growth at 5% after 48 hrs by poison food technique of Flack relative to control; format: functional
In short: (§1)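 Acetone stock added to molten sterilized PDA to final 0.5–7%, plated in 90 mm dishes with compound-free plates as control. Each plate was inoculated with a 9 mm disc from a 4-day-old culture, incubated at 25 ± 1 °C, and colony diameter measured at 24 h intervals. % inhibition = (control − treatment)/control × 100; three replicates averaged.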

Trichoderma hamatum [6] = test: Antifungal activity against Trichoderma hamatum assessed as radial growth at 0.5% after 48 hrs by poison food technique of Flack relative to control; format: functional
Aspergillus niger [7] = test: Antifungal activity against Aspergillus niger assessed as radial growth at 1% after 24 hrs by poison food technique of Flack relative to control; format: functional
Aspergillus niger [8] = test: Antifungal activity against Aspergillus niger assessed as radial growth at 7% after 48 hrs by poison food technique of Flack relative to control; format: functional
Aspergillus niger [9] = test: Antifungal activity against Aspergillus niger assessed as radial growth at 1% after 72 hrs by poison food technique of Flack relative to control; format: functional
Aspergillus niger [10] = test: Antifungal activity against Aspergillus niger assessed as radial growth at 3% after 48 hrs by poison food technique of Flack relative to control; format: functional
Trichoderma koningii [11] = test: Antifungal activity against Trichoderma koningii assessed as radial growth at 5% after 24 hrs by poison food technique of Flack relative to control; format: functional; in short: as §1
Trichoderma hamatum [12] = test: Antifungal activity against Trichoderma hamatum assessed as radial growth at 1% after 72 hrs by poison food technique of Flack relative to control; format: functional
Aspergillus niger [13] = test: Antifungal activity against Aspergillus niger assessed as radial growth at 5% after 24 hrs by poison food technique of Flack relative to control; format: functional
Trichoderma koningii [14] = test: Antifungal activity against Trichoderma koningii assessed as radial growth at 1% after 48 hrs by poison food technique of Flack relative to control; format: functional; in short: as §1
Aspergillus niger [15] = test: Antifungal activity against Aspergillus niger; format: functional
Trichoderma hamatum [16] = test: Antifungal activity against Trichoderma hamatum; format: functional
Aspergillus niger [17] = test: Antifungal activity against Aspergillus niger assessed as radial growth at 0.5% after 24 hrs by poison food technique of Flack relative to control; format: functional
Trichoderma hamatum [18] = test: Antifungal activity against Trichoderma hamatum assessed as radial growth at 5% after 24 hrs by poison food technique of Flack relative to control; format: functional; in short: as §1
Trichoderma hamatum [19] = test: Antifungal activity against Trichoderma hamatum assessed as radial growth at 7% after 72 hrs by poison food technique of Flack relative to control; format: functional; in short: as §1
Trichoderma hamatum [20] = test: Antifungal activity against Trichoderma hamatum assessed as radial growth at 7% after 24 hrs by poison food technique of Flack relative to control; format: functional; in short: as §1
Trichoderma hamatum [21] = test: Antifungal activity against Trichoderma hamatum assessed as radial growth at 3% after 72 hrs by poison food technique of Flack relative to control; format: functional
Aspergillus niger [22] = test: Antifungal activity against Aspergillus niger assessed as radial growth at 7% after 24 hrs by poison food technique of Flack relative to control; format: functional
Aspergillus niger [23] = test: Antifungal activity against Aspergillus niger assessed as radial growth at 0.5% after 72 hrs by poison food technique of Flack relative to control; format: functional
Aspergillus niger [24] = test: Antifungal activity against Aspergillus niger assessed as radial growth at 3% after 24 hrs by poison food technique of Flack relative to control; format: functional
Trichoderma koningii [25] = test: Antifungal activity against Trichoderma koningii assessed as radial growth at 7% after 48 hrs by poison food technique of Flack relative to control; format: functional; in short: as §1
Trichoderma koningii [26] = test: Antifungal activity against Trichoderma koningii assessed as radial growth at 1% after 24 hrs by poison food technique of Flack relative to control; format: functional; in short: as §1
Trichoderma hamatum [27] = test: Antifungal activity against Trichoderma hamatum assessed as radial growth at 3% after 24 hrs by poison food technique of Flack relative to control; format: functional
Aspergillus niger [28] = test: Antifungal activity against Aspergillus niger assessed as radial growth at 1% after 48 hrs by poison food technique of Flack relative to control; format: functional
Aspergillus niger [29] = test: Antifungal activity against Aspergillus niger assessed as radial growth at 7% after 72 hrs by poison food technique of Flack relative to control; format: functional
Trichoderma hamatum [30] = test: Antifungal activity against Trichoderma hamatum assessed as radial growth at 5% after 72 hrs by poison food technique of Flack relative to control; format: functional; in short: as §1
Trichoderma koningii [31] = test: Antifungal activity against Trichoderma koningii assessed as radial growth at 3% after 48 hrs by poison food technique of Flack relative to control; format: functional; in short: as §1
Trichoderma hamatum [32] = test: Antifungal activity against Trichoderma hamatum assessed as radial growth at 1% after 48 hrs by poison food technique of Flack relative to control; format: functional
Trichoderma hamatum [33] = test: Antifungal activity against Trichoderma hamatum assessed as radial growth at 0.5% after 72 hrs by poison food technique of Flack relative to control; format: functional
Trichoderma hamatum [34] = test: Antifungal activity against Trichoderma hamatum assessed as radial growth at 7% after 48 hrs by poison food technique of Flack relative to control; format: functional; in short: as §1
Trichoderma hamatum [35] = test: Antifungal activity against Trichoderma hamatum assessed as radial growth at 5% after 48 hrs by poison food technique of Flack relative to control; format: functional; in short: as §1
Aspergillus niger [36] = test: Antifungal activity against Aspergillus niger assessed as radial growth at 3% after 72 hrs by poison food technique of Flack relative to control; format: functional
Trichoderma hamatum [37] = test: Antifungal activity against Trichoderma hamatum assessed as radial growth at 3% after 48 hrs by poison food technique of Flack relative to control; format: functional
Trichoderma koningii [38] = test: Antifungal activity against Trichoderma koningii assessed as radial growth at 3% after 72 hrs by poison food technique of Flack relative to control; format: functional; in short: as §1
Trichoderma koningii [39] = test: Antifungal activity against Trichoderma koningii; format: functional
Trichoderma koningii [40] = test: Antifungal activity against Trichoderma koningii assessed as radial growth at 0.5% after 48 hrs by poison food technique of Flack relative to control; format: functional; in short: as §1
Trichoderma koningii [41] = test: Antifungal activity against Trichoderma koningii assessed as radial growth at 0.5% after 72 hrs by poison food technique of Flack relative to control; format: functional; in short: as §1
Trichoderma koningii [42] = test: Antifungal activity against Trichoderma koningii assessed as radial growth at 3% after 24 hrs by poison food technique of Flack relative to control; format: functional; in short: as §1
Trichoderma koningii [43] = test: Antifungal activity against Trichoderma koningii assessed as radial growth at 7% after 24 hrs by poison food technique of Flack relative to control; format: functional; in short: as §1
Trichoderma koningii [44] = test: Antifungal activity against Trichoderma koningii assessed as radial growth at 7% after 72 hrs by poison food technique of Flack relative to control; format: functional; in short: as §1
Trichoderma koningii [45] = test: Antifungal activity against Trichoderma koningii assessed as radial growth at 1% after 72 hrs by poison food technique of Flack relative to control; format: functional; in short: as §1

CCOC(=O)C1=C(C)NC(=S)NC1c1ccccc1 (stereo not given)
Activity (Trichoderma hamatum [1]): Active | inhibition (INH) (Trichoderma hamatum [2]): 17.13% | inhibition (INH) (Aspergillus niger [3]): 55.63% | inhibition (INH) (Aspergillus niger [4]): 0% | inhibition (INH) (Trichoderma koningii [5]): 87.34% | inhibition (INH) (Trichoderma hamatum [6]): 8.81% | inhibition (INH) (Aspergillus niger [7]): 0% | inhibition (INH) (Aspergillus niger [8]): 100% | inhibition (INH) (Aspergillus niger [9]): 0% | inhibition (INH) (Aspergillus niger [10]): 47.81% | inhibition (INH) (Trichoderma koningii [11]): 89.2% | inhibition (INH) (Trichoderma hamatum [12]): 0% | inhibition (INH) (Aspergillus niger [13]): 33.33% | inhibition (INH) (Trichoderma koningii [14]): 0% | MIC (Aspergillus niger [15]): 0.35 µg/mL (≈ 1.27 µM) | MIC (Trichoderma hamatum [16]): 0.025 µg/mL (≈ 0.0905 µM) | inhibition (INH) (Aspergillus niger [17]): 0% | inhibition (INH) (Trichoderma hamatum [18]): 89.18% | inhibition (INH) (Trichoderma hamatum [19]): 95.98% | inhibition (INH) (Trichoderma hamatum [20]): 100% | inhibition (INH) (Trichoderma hamatum [21]): 37.65% | inhibition (INH) (Aspergillus niger [22]): 100% | inhibition (INH) (Aspergillus niger [23]): 0% | inhibition (INH) (Aspergillus niger [24]): 33.33% | inhibition (INH) (Trichoderma koningii [25]): 90.96% | inhibition (INH) (Trichoderma koningii [26]): 0% | inhibition (INH) (Trichoderma hamatum [27]): 67.13% | inhibition (INH) (Aspergillus niger [28]): 0% | inhibition (INH) (Aspergillus niger [29]): 100% | inhibition (INH) (Trichoderma hamatum [30]): 94.96% | inhibition (INH) (Trichoderma koningii [31]): 68.08% | inhibition (INH) (Trichoderma hamatum [32]): 18.65% | inhibition (INH) (Trichoderma hamatum [33]): 0% | inhibition (INH) (Trichoderma hamatum [34]): 100% | inhibition (INH) (Trichoderma hamatum [35]): 93% | inhibition (INH) (Aspergillus niger [36]): 36.36% | inhibition (INH) (Trichoderma hamatum [37]): 67.62% | inhibition (INH) (Trichoderma koningii [38]): 62.71% | MIC (Trichoderma koningii [39]): 0.025 µg/mL (≈ 0.0905 µM) | inhibition (INH) (Trichoderma koningii [40]): 0% | inhibition (INH) (Trichoderma koningii [41]): 0% | inhibition (INH) (Trichoderma koningii [42]): 56.03% | inhibition (INH) (Trichoderma koningii [43]): 91.34% | inhibition (INH) (Trichoderma koningii [44]): 84.42% | inhibition (INH) (Trichoderma koningii [45]): 0%

CCOC(=O)C1=C(C)NC(=O)NC1c1ccccc1 (stereo not given)
Activity (Trichoderma hamatum [1]): Active | inhibition (INH) (Trichoderma hamatum [2]): 11.32% | inhibition (INH) (Aspergillus niger [3]): 73.29% | inhibition (INH) (Aspergillus niger [4]): 0% | inhibition (INH) (Trichoderma koningii [5]): 100% | inhibition (INH) (Trichoderma hamatum [6]): 32.99% | inhibition (INH) (Aspergillus niger [7]): 30.55% | inhibition (INH) (Aspergillus niger [8]): 79.36% | inhibition (INH) (Aspergillus niger [9]): 0% | inhibition (INH) (Aspergillus niger [10]): 52.83% | inhibition (INH) (Trichoderma koningii [11]): 100% | inhibition (INH) (Trichoderma hamatum [12]): 12.34% | inhibition (INH) (Aspergillus niger [13]): 84.72% | inhibition (INH) (Trichoderma koningii [14]): 20.63% | MIC (Aspergillus niger [15]): 0.025 µg/mL (≈ 0.096 µM) | MIC (Trichoderma hamatum [16]): 0.025 µg/mL (≈ 0.096 µM) | inhibition (INH) (Aspergillus niger [17]): 0% | inhibition (INH) (Trichoderma hamatum [18]): 100% | inhibition (INH) (Trichoderma hamatum [19]): 100% | inhibition (INH) (Trichoderma hamatum [20]): 100% | inhibition (INH) (Trichoderma hamatum [21]): 63.38% | inhibition (INH) (Aspergillus niger [22]): 100% | inhibition (INH) (Aspergillus niger [23]): 0% | inhibition (INH) (Aspergillus niger [24]): 69.44% | inhibition (INH) (Trichoderma koningii [25]): 100% | inhibition (INH) (Trichoderma koningii [26]): 12.09% | inhibition (INH) (Trichoderma hamatum [27]): 82.12% | inhibition (INH) (Aspergillus niger [28]): 0% | inhibition (INH) (Aspergillus niger [29]): 76.7% | inhibition (INH) (Trichoderma hamatum [30]): 93.2% | inhibition (INH) (Trichoderma koningii [31]): 62.31% | inhibition (INH) (Trichoderma hamatum [32]): 21.94% | inhibition (INH) (Trichoderma hamatum [33]): 2.46% | inhibition (INH) (Trichoderma hamatum [34]): 100% | inhibition (INH) (Trichoderma hamatum [35]): 96.89% | inhibition (INH) (Aspergillus niger [36]): 54.34% | inhibition (INH) (Trichoderma hamatum [37]): 72.02% | inhibition (INH) (Trichoderma koningii [38]): 70.18% | MIC (Trichoderma koningii [39]): 0.025 µg/mL (≈ 0.096 µM) | inhibition (INH) (Trichoderma koningii [40]): 18.25% | inhibition (INH) (Trichoderma koningii [41]): 1.59% | inhibition (INH) (Trichoderma koningii [42]): 100% | inhibition (INH) (Trichoderma koningii [43]): 100% | inhibition (INH) (Trichoderma koningii [44]): 95.52% | inhibition (INH) (Trichoderma koningii [45]): 10.86%
